Active and inactive are the calls of the source. The calls are words filed in the database; no cut-off is given here. Numbered stars: 1 amine (or outer) side, 2 acyl side, 3 side chain; on linkers, the order of the positions; unused ones are H or OH. Bridge positions count the residues as written; N and C are the ends. Square brackets hold non-standard residues; d marks the D form. Peptide text beside a SMILES is read from it. AMPB(E) = O=C(c1ccc(/N=N/c2ccc(CN[*:1])cc2)cc1)[*:2]; X3 = O=C(c1ccccc1/N=N\c1ccccc1C(=O)[*:2])[*:1]; X4 = O=C(c1ccccc1/N=N/c1ccccc1C(=O)[*:2])[*:1]; Dap = NC[C@H](N)C(=O)O
Experiments:
Assay type in all cases: functional, cell-based
HEK293 = test: Induction of C-terminal GFP-tagged V1b receptor internalization in HEK293 cells at 1 nM incubated for 60 mins by fluorescence microscopy analysis; conditions: Homo sapiens
In short: (§1)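 HEK293 cells stably expressing human V1bR with C-terminal GFP were plated overnight on poly-D-lysine coverslips and serum-starved for one day. Ligands in serum-free medium were applied for 60 min; the Z-form was diode-activated at 340 nm. Cells were fixed in 4% PFA, immunostained (anti-GFP, anti-pCREB, Hoechst) and imaged confocally. pCREB signal was normalized to medium-only controls; internalization was scored from GFP location.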

[1] = molecular target: T1, Vasopressin V1b receptor (Homo sapiens) (UniProt P47901); test: Activation of human C-terminal GFP-tagged V1b receptor in HEK293 cells assessed as CREB phosphorylation at 1 nM incubated for 60 mins by immunostaining analysis; in short: as §1
T1 sequence (whole entry): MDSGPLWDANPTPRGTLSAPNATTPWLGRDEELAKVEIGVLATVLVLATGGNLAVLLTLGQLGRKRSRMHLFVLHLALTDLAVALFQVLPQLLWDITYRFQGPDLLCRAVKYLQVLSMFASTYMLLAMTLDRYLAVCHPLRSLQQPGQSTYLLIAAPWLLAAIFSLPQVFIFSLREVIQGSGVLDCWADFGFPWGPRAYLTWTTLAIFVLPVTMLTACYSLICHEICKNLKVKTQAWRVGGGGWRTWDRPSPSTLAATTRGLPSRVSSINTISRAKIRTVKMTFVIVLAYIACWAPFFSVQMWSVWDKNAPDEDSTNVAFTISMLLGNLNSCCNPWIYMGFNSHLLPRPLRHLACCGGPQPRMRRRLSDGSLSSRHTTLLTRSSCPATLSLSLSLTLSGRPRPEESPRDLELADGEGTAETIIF

[2] = molecular target: Vasopressin V1a receptor (Homo sapiens) (UniProt P37288); test: Agonist activity at human V1a receptor transfected in HEK293 cells upto 10 uM incubated for 1 hr by IP-one HTRF assay
Vasopressin V1a receptor (Homo sapiens), sequence (P37288 whole entry, looked up): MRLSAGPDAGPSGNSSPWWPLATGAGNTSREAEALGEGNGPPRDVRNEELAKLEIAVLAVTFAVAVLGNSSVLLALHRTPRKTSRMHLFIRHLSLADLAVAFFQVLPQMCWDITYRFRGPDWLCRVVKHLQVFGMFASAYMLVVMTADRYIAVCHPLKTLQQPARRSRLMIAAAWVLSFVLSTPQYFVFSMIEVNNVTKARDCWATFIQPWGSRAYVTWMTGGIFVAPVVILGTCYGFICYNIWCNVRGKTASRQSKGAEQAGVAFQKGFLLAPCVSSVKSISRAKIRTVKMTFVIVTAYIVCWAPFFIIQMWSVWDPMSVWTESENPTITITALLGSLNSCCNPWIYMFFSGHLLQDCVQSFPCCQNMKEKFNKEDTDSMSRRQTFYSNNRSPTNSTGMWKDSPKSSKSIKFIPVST
In short: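 Stable HEK293 lines expressing hOTR, hV1aR or hV1bR (10,000 cells/well, 48 h) were preincubated in stimulation buffer for 15 min, then given ligand for 1 h at 37 °C. Z-forms were pre-irradiated at 340 nm for 1 min.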

[3] = molecular target: Vasopressin V1a receptor (Homo sapiens) (UniProt P37288); test: Antagonist activity at human V1a receptor transfected in HEK293 cells at 10 uM relative to control; conditions: filed as antagonist
In short: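 V1aR-expressing HEK293 cells received VP (1 nM final) premixed with test compound (10 or 100 μM), incubated for 1 h at 37 °C. IP1 accumulation was measured by HTRF (665/615 nm) and normalized to basal (0%) and maximal VP (100%). […] At least three independent experiments were run, each in triplicate.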

Activity [3] | Structure (SMILES) | Activity (HEK293) | Activity [2] | other results
– | NC(=O)CC[C@@H]1NC(=O)[C@H](Cc2ccc(/N=N/c3ccccc3)cc2)NC(=O)[C@H](Cc2ccc(O)cc2)NC(=O)[C@@H](N)CSSC[C@@H](C(=O)N2CCC[C@H]2C(=O)N[C@@H](CCCN=C(N)N)C(=O)NCC(N)=O)NC(=O)[C@H](CC(N)=O)NC1=O | inactive | – | Activity [1]: inactive
– | NC(=O)CC[C@@H]1NC(=O)[C@H](Cc2ccc(/N=N\c3ccccc3)cc2)NC(=O)[C@H](Cc2ccc(O)cc2)NC(=O)[C@@H](N)CSSC[C@@H](C(=O)N2CCC[C@H]2C(=O)N[C@@H](CCCN=C(N)N)C(=O)NCC(N)=O)NC(=O)[C@H](CC(N)=O)NC1=O | Active | – | –
– | NC(=O)CC[C@@H]1NC(=O)[C@H](Cc2ccccc2)NC(=O)[C@H](Cc2ccc(O)cc2)NC(=O)[C@@H](N)CSSC[C@@H](C(=O)NCc2ccc(/N=N/c3ccc(C(=O)N[C@@H](CCCN=C(N)N)C(=O)NCC(N)=O)cc3)cc2)NC(=O)[C@H](CC(N)=O)NC1=O (H-CYFQNC[AMPB(E)]RG-NH2; disulfide 1-6) | – | inactive | –
Active | NC(=O)CC[C@@H]1NC(=O)[C@H](Cc2ccccc2)NC(=O)[C@H](Cc2ccc(O)cc2)NC(=O)c2ccccc2/N=N/c2ccccc2C(=O)NC[C@@H](C(=O)N2CCC[C@H]2C(=O)N[C@@H](CCCN=C(N)N)C(=O)NCC(N)=O)NC(=O)[C@H](CC(N)=O)NC1=O (YFQN[Dap]PRG-NH2; linker N-5 via X4) | – | – | –
– | NC(=O)CC[C@@H]1NC(=O)[C@H](Cc2ccccc2)NC(=O)[C@H](Cc2ccc(O)cc2)NC(=O)[C@@H](N)CSSC[C@@H](C(=O)NCc2ccc(/N=N/c3ccc(C(=O)NCC(N)=O)cc3)cc2)NC(=O)[C@H](CC(N)=O)NC1=O (H-CYFQNC[AMPB(E)]G-NH2; disulfide 1-6) | – | inactive | –
Active | NC(=O)CC[C@@H]1NC(=O)[C@H](Cc2ccccc2)NC(=O)[C@H](Cc2ccc(O)cc2)NC(=O)c2ccccc2/N=N\c2ccccc2C(=O)NC[C@@H](C(=O)N2CCC[C@H]2C(=O)N[C@@H](CCCN=C(N)N)C(=O)NCC(N)=O)NC(=O)[C@H](CC(N)=O)NC1=O (YFQN[Dap]PRG-NH2; linker N-5 via X3) | – | – | –

— ChEMBL document CHEMBL5370638
